Assay results taken from PubChem BioAssay AID623965 (Broad Institute, 2012).
Values joined by “and” are separate entries in the source; they are usually repeats but may differ in a detail not shown here. Identical values can stand only once.

Test system: Candida glabrata growth in glycerol medium, OD600, 48 h
Assay: single-agent C. glabrata growth inhibition on glycerol, dose response, glycerol carbon source, dry powder, plate reader, set 3 (AID 623965)
Summary of the method: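 Test system: Candida glabrata yeast cells; times: 48 h static incubation at 30 °C, humidified; detection: OD600 absorbance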

| SMILES | AC50 |
| --- | --- |
| CCOC(=O)N1C(=O)C2(CCCCC2)N(c2ccc(C)cc2)C1=S | 57.6 nM and 55.3 nM |
| CCOC(=O)N1C(=O)C2(CCCCC2)N(c2ccc(Cl)cc2)C1=S | 29.7 nM |
| C/C=C/[C@@H]1[C@H]2C[C@@H](C)CC[C@@H]2C(C)=C[C@H]1C(=O)c1c(O)c(-c2ccc(O)cc2)c[nH]c1=O | 2940 nM |
| CCOC(=O)N1C(=O)C2(CCCCC2)N(c2cccc(C)c2)C1=S | 38.6 nM |
| CC1/C=C/C=C\C=C\C=C\C=C\C=C\C=C\C(O[C@H]2OC(C)C(O)C(N)C2O)CC2OC(O)(CC(O)CC(O)C(O)CCC(O)CC(O)CC(=O)OC(C)C(C)C1O)CC(O)C2C(=O)O (stereo partly drawn) | 1410 nM |
| CCOC(=O)N1C(=O)C2(CCCCC2)N(c2ccc(F)cc2)C1=S | 11.3 nM |
| CCOC(=O)N1C(=O)C2(CCCCC2)N(c2ccccc2)C1=S | 33.5 nM |
| CCOC(=O)N1C(=O)C2(CCCCC2)N(c2ccc(C#N)cc2)C1=S | 39.8 nM |
